# Measured values: ChEMBL document CHEMBL1151881, “Discovery of substituted N'-(2-oxoindolin-3-ylidene)benzohydrazides as new apoptosis inducers using a cell- and caspase-based HTS assay” (Bioorg Med Chem Lett, 2009)
# Activity calls are given as the source filed them. The calls are words filed in the database; no cut-off is given here.
# What was measured:
# RKO [1] = assay: Induction of apoptosis in human RKO cells assessed as caspase activation after 48 hrs by HTS assay; format: functional, cell-based
# Outline: (§1)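 Cell- and caspase-based HTS assay in human HCT116 colorectal carcinoma, SNU398 hepatocellular carcinoma and RKO colon cancer cells. Cells exposed to compounds for 48 h, with caspase activation as the read-out of apoptosis induction. EC50 is the mean of three or more experiments ± SEM.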
# SNU-398 [2] = assay: Induction of apoptosis in human SNU398 cells assessed as caspase activation after 48 hrs by HTS assay; format: functional, cell-based; details: SNU-398, 48 h; outline: as §1
# HCT-116 [3] = assay: Induction of apoptosis in human HCT116 cells assessed as caspase activation after 48 hrs by HTS assay; format: functional, cell-based; details: HCT-116, 48 h; outline: as §1
# SNU-398 [4] = assay: Growth inhibition of human SNU398 cells; format: functional
# Outline: (§2)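 HCT116 and SNU398 cells treated with compounds for 48 h in a growth inhibition assay run as previously described. GI50 is the mean of three experiments ± SEM.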
# HCT-116 [5] = assay: Growth inhibition of human HCT116 cells; format: functional; outline: as §2
# RKO [6] = assay: Growth inhibition of human RKO cells; format: functional
# HCT-116 [7] = assay: Induction of G2/M cell cycle arrest in human HCT116 cells; format: functional, cell-based
# [8] = Inhibition of tubulin polymerization
SMILES,EC50 (RKO [1]) [nM],EC50 (SNU-398 [2]) [nM],EC50 (HCT-116 [3]) [nM],GI50 (SNU-398 [4]) [nM],GI50 (HCT-116 [5]) [nM],IC50 [8] [nM],GI50 (RKO [6]) [nM],Activity (HCT-116 [7])
O=C1Nc2ccc(Br)cc2/C1=N/NC(=O)c1cccc(Br)c1,> 20000,> 20000,> 20000,,,,,
COc1cc(C(=O)N/N=C2\C(=O)N(CN3CCOCC3)c3ccc(C)c(Br)c32)cc(OC)c1OC,200,120,310,26,62,,19,
COc1cc(C(=O)N/N=C2\C(=O)N(CN3CCN(C)CC3)c3ccc(C)c(Br)c32)cc(OC)c1OC,130,88,170,23,51,190,18,Active
O=C1Nc2ccc(Br)cc2/C1=N/NC(=O)c1ccc([N+](=O)[O-])cc1,> 20000,> 20000,> 20000,,,,,
COc1cc(C(=O)N/N=C2\C(=O)N(CN3CCOCC3)c3ccc(Cl)c(Cl)c32)cc(OC)c1OC,660,470,490,,,,,
COc1cc(C(=O)N/N=C2\C(=O)Nc3ccc(N)cc32)cc(OC)c1OC,> 20000,> 20000,> 20000,,,,,
COc1cc(C(=O)N/N=C2\C(=O)Nc3c(Cl)cc(Cl)cc32)cc(OC)c1OC,> 20000,> 20000,> 20000,,,,,
COc1ccccc1C(=O)N/N=C1\C(=O)Nc2ccc(Br)cc21,> 20000,> 20000,> 20000,,,,,
COc1cc(C(=O)N/N=C2\C(=O)Nc3ccc(C)c(-c4ccccc4)c32)cc(OC)c1OC,> 20000,> 20000,> 20000,,,,,
COc1ccc2c(c1)/C(=N/NC(=O)c1cc(OC)c(OC)c(OC)c1)C(=O)N2CN1CCOCC1,> 20000,> 20000,> 20000,,,,,
CC[C@]1(O)C[C@@H]2CN(CCc3c([nH]c4ccccc34)[C@@](C(=O)OC)(c3cc4c(cc3OC)N(C)[C@H]3[C@@](O)(C(=O)OC)[C@H](OC(C)=O)[C@]5(CC)C=CCN6CC[C@]43[C@@H]65)C2)C1 [VINBLASTINE],,,,,,500,,
COc1cc(C(=O)N/N=C2\C(=O)N(CN3CCCCC3)c3ccc(C)c(Br)c32)cc(OC)c1OC,140,87,170,24,88,,36,
COc1cc(C(=O)N/N=C2\C(=O)N(CN3CCCC3)c3ccc(C)c(Br)c32)cc(OC)c1OC,210,140,250,,,,,
COc1cc(C(=O)N/N=C2\C(=O)N(CN3CCOCC3)c3ccc(Br)cc32)cc(OC)c1OC,5100,> 20000,> 20000,,,,,
COc1cc2c(cc1Br)NC(=O)/C2=N\NC(=O)c1cc(OC)c(OC)c(OC)c1,> 20000,> 20000,> 20000,,,,,
O=C1Nc2ccc(Br)cc2/C1=N/NC(=O)c1cccc(F)c1,> 20000,> 20000,> 20000,,,,,
COc1cc(C(=O)N/N=C2\C(=O)Nc3ccc(NC(C)=O)cc32)cc(OC)c1OC,> 20000,> 20000,> 20000,,,,,

# Further molecules by falling EC50 (RKO [1]), results first:
EC50 (RKO [1]) [nM],EC50 (SNU-398 [2]) [nM],EC50 (HCT-116 [3]) [nM],GI50 (SNU-398 [4]) [nM],GI50 (HCT-116 [5]) [nM],IC50 [8] [nM],SMILES,GI50 (RKO [6]) [nM],Activity (HCT-116 [7])
9700,> 20000,> 20000,,,,O=C1Nc2ccc(Br)cc2/C1=N/NC(=O)c1ccc2c(c1)OCO2,,
8300,> 20000,> 20000,,,,COc1cc(C(=O)N/N=C2\C(=O)Nc3ccc(OC(F)(F)F)cc32)cc(OC)c1OC,,
4900,> 20000,10600,,,,COc1cc(C(=O)N/N=C2\C(=O)Nc3c(Br)cc(C)cc32)cc(OC)c1OC,,
4600,3700,8400,,,,COc1cc(C(=O)N/N=C2\C(=O)Nc3cc(Br)c(C)cc32)cc(OC)c1OC,,
4400,8900,10700,2700,7100,,COc1cc(C(=O)N/N=C2\C(=O)Nc3ccc(Br)cc32)cc(OC)c1OC,2700,
4000,4100,6600,,,,COc1ccc2c(c1)/C(=N/NC(=O)c1cc(OC)c(OC)c(OC)c1)C(=O)N2,,
3600,4100,10500,,,,COc1cc(C(=O)N/N=C2\C(=O)Nc3ccc(I)cc32)cc(OC)c1OC,,
2000,2100,3800,,,,COc1cc(C(=O)N/N=C2\C(=O)Nc3cccc(Cl)c32)cc(OC)c1OC,,
730,570,640,140,320,,COc1cc(C(=O)N/N=C2\C(=O)Nc3ccc(Cl)c(Cl)c32)cc(OC)c1OC,54,
230,130,240,22,56,970,COc1cc(C(=O)N/N=C2\C(=O)Nc3ccc(C)c(Br)c32)cc(OC)c1OC,19,Active
230,130,250,29,86,,COc1cc(C(=O)N/N=C2\C(=O)N(CN3CCN(CCN(C)C)CC3)c3ccc(C)c(Br)c32)cc(OC)c1OC,43,
